For series [1], the system named is HeLa. The series is described as follows: Inhibition of cytopathogenicity of herpes simplex type 2 virus([…] in Hela cell culture. The format is functional, cell-based. As to conditions: Homo sapiens. (In general: Cytopathic effects are the visible damage that an infection or toxin causes in cultured cells.)
In series [2] the test system is HeLa. The series is described as follows: Inhibition of cytopathogenicity of Varicella-Zoster virus(VZV)(YS) in Hela cell culture. The format is functional, cell-based. The following applies: Homo sapiens.
The subject of series [3] is HeLa. As to the kind of experiment: Concentration required to cause microscopically visible change or disruption in about 50% of Hela cell sheet. The series is classed as functional, cell-based. As to conditions: Homo sapiens; call rule not given here. An outline of the steps:
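Uninfected HeLa cell sheets were exposed to a range of compound concentrations and checked microscopically for morphological change. The value is the concentration causing visible change or disruption in about 50% of the cell sheet.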

In series [4] the test system is HeLa. The series is described as follows: Inhibition of cytopathogenicity of herpes simplex type 1 virus (HSV-1)(KOS) in Hela cell culture. The series is classed as functional, cell-based. As to conditions: Homo sapiens.
Series [5] in a line: Solubility was determined with phosphate buffer (0.10M, 5 mL). The series is classed as physicochemical. As to conditions: read-out: Solubility in water. The essentials:
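Solid compound (70 mg) was agitated in 0.10 M phosphate buffer (5.0 mL) for 20 h. Undissolved solid was filtered off on sintered glass, and the dissolved concentration was determined by UV absorbance.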

Series [6] has as its system MT4. As to the kind of experiment: Concentration required to reduce the number of viable uninfected cells by 50%. The series is classed as functional, cell-based. As to conditions: Homo sapiens. An outline of the steps: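 Uninfected MT4 cells were used for the toxicity arm of the anti-HIV-1 cell-protection assay. The value is the concentration reducing the number of viable uninfected cells by 50%. […]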

The test system of series [7] is MT4. As to the kind of experiment: Inhibitory Effect against HIV-1 (IIIB) in MT4 cells. As to conditions: Homo sapiens.
The test system of series [8] is HeLa. The series is described as follows: Inhibition of cytopathogenicity of Varicella-Zoster virus(VZV)(YS) in Hela cell culture; Not active up to 128 ug/mL. The format is functional, cell-based, Homo sapiens.
For series [9], the system named is MT4. As to the kind of experiment: Inhibitory Effect against HIV-1 (IIIB) in MT4 cells; Not active up to 128 ug/mL. As to conditions: Homo sapiens.
In series [10] the test system is HeLa. The series is described as follows: Inhibition of cytopathogenicity of herpes simplex type 2 virus([…] in Hela cell culture; Not active up to 128 ug/mL. The format is functional, cell-based, Homo sapiens.

Each structure is given as a SMILES string. Converted amounts (≈) assume the structure as drawn.

Results on 22 compounds are retold here after ChEMBL document CHEMBL1128665, “Design, synthesis, and structure-activity relationship of novel dinucleotide analogs as agents against herpes and human immunodeficiency viruses” (J Med Chem, 1995).

As a reminder, the IC50 is the concentration that gives 50% inhibition. Broadly, the solubility is the concentration that dissolves in the medium under given conditions.

Consider `CCOP(=O)(O)CCOCn1cnc2c(N)ncnc21.N`, for which the IC50 with HeLa [1] turned out to be 13.8 µg/mL; with HeLa [2], 25 µg/mL; with HeLa [3] (read-out: IC50), 176 µg/mL; with HeLa [4] (read-out: IC50), 11.3 µg/mL.

`Nc1ncnc2c1ncn2COCCP(=O)(O)O`: the solubility in [5] came out at 13600 µg/mL (≈ 49900 µM). Besides, the half-inhibitory concentration (IC50) in the series with HeLa [1] stood at 5.86 µg/mL (≈ 21.5 µM); in the series on HeLa [2], 16 µg/mL (≈ 58.6 µM); in the series with HeLa [3] (read-out: IC50), 215 µg/mL (≈ 787 µM); with HeLa [4] (read-out: IC50), 3.98 µg/mL (≈ 14.6 µM).

Take `COC(=O)[C@@H](C)NP(=O)(C[C@H]1O[C@@H](n2cc(C)c(=O)[nH]c2=O)C[C@@H]1F)O[C@H]1C[C@H](n2cc(C)c(=O)[nH]c2=O)O[C@@H]1CO` (some centres undefined): the solubility in series [5] amounted to 8920 µg/mL (≈ 14400 µM). The figures for the IC50 in the series with MT4 [6] and with MT4 [7] were 462 µg/mL (≈ 748 µM) and 0.5 µg/mL (≈ 0.81 µM), respectively.

Consider `COC(=O)[C@@H](C)NP(=O)(C[C@H]1O[C@@H](n2cc(C)c(=O)[nH]c2=O)C[C@@H]1N=[N+]=[N-])O[C@H]1C[C@H](n2cc(C)c(=O)[nH]c2=O)O[C@@H]1CO` (some centres undefined), for which, in [5], the solubility turned out to be 9200 µg/mL (≈ 14400 µM). For the same compound, the IC50 was determined as 458 µg/mL (≈ 714 µM) in the series on MT4 [6] and 0.76 µg/mL (≈ 1.19 µM) with MT4 [7].

With `COC(=O)[C@H](C)NP(=O)(C[C@H]1O[C@@H](n2cc(C)c(=O)[nH]c2=O)C[C@@H]1F)O[C@H]1C[C@H](n2cc(C)c(=O)[nH]c2=O)O[C@@H]1CO` (some centres undefined), the solubility in [5] came to 8790 µg/mL (≈ 14200 µM). In addition, the IC50 with MT4 [6] was 180 µg/mL (≈ 292 µM); with MT4 [7] it was 0.34 µg/mL (≈ 0.551 µM).

Regarding `COC(=O)[C@H](C)NP(=O)(C[C@H]1O[C@@H](n2cc(C)c(=O)[nH]c2=O)C[C@@H]1N=[N+]=[N-])O[C@H]1C[C@H](n2cc(C)c(=O)[nH]c2=O)O[C@@H]1CO` (some centres undefined), in series [5], the solubility came out at 9130 µg/mL (≈ 14300 µM). The IC50 in the series on MT4 [6] was 200 µg/mL (≈ 312 µM); in the series on MT4 [7], 0.61 µg/mL (≈ 0.952 µM).

For `Cc1cn([C@H]2C[C@H](N=[N+]=[N-])[C@@H](CP(=O)(O)O[C@H]3C[C@H](n4cc(C)c(=O)[nH]c4=O)O[C@@H]3CO)O2)c(=O)[nH]c1=O`, the solubility in [5] amounted to 3240 µg/mL (≈ 5830 µM). Besides, the figures for the IC50 with MT4 [6] and in the series with MT4 [7] were 99.5 µg/mL (≈ 179 µM) and 1.92 µg/mL (≈ 3.46 µM), respectively.

Take `Cc1cn([C@H]2C[C@H](OP(=O)(O)C[C@H]3O[C@@H](n4cc(C)c(=O)[nH]c4=O)C[C@@H]3F)[C@@H](CO)O2)c(=O)[nH]c1=O`: the solubility in series [5] stood at 3980 µg/mL (≈ 7480 µM). Also, the values for the half-maximal inhibitory concentration (IC50) with MT4 [6] and in the series on MT4 [7] were 79 µg/mL (≈ 148 µM) and 3.04 µg/mL (≈ 5.71 µM), respectively.

On to `COC(=O)C(C)NP(=O)(CCOCn1cnc2c(N)ncnc21)O[C@H]1[C@H](O)[C@H](n2cnc3c(N)ncnc32)O[C@@H]1CO` (some centres undefined), for which the solubility in series [5] is 8250 µg/mL (≈ 13600 µM). Besides, the IC50 came to 0.88 µg/mL (≈ 1.45 µM) in the series with HeLa [1], 4.82 µg/mL (≈ 7.93 µM) in the series on HeLa [2], 215 µg/mL (≈ 355 µM) with HeLa [3] (read-out: IC50) and 0.38 µg/mL (≈ 0.625 µM) with HeLa [4] (read-out: IC50).

As for `Nc1ncnc2c1ncn2COCCP(=O)(O)O[C@H]1[C@H](O)[C@H](n2cnc3c(N)ncnc32)O[C@@H]1CO`, in [5], the solubility is 2460 µg/mL (≈ 4710 µM). The IC50 is 16.3 µg/mL (≈ 31.2 µM) with HeLa [1], “Not Active” in the series with HeLa [8], 346 µg/mL (≈ 662 µM) in the series on HeLa [3] and 8.97 µg/mL (≈ 17.2 µM) with HeLa [4] (read-out: IC50).

For `Cc1cn([C@H]2C[C@H](N=[N+]=[N-])[C@@H](CP(=O)(O)O)O2)c(=O)[nH]c1=O`, the solubility in series [5] was found to be 11200 µg/mL (≈ 33700 µM). Moreover, the IC50 in the series on MT4 [6] stood at 115 µg/mL (≈ 346 µM); with MT4 [7] it was 7.68 µg/mL (≈ 23.2 µM).

With `Cc1cn([C@H]2C[C@H](F)[C@@H](CP(=O)(O)O)O2)c(=O)[nH]c1=O`, in series [5], the solubility worked out at 12300 µg/mL (≈ 39800 µM). In addition, the IC50 came out at 98.7 µg/mL (≈ 320 µM) in the series on MT4 [6] and 11.8 µg/mL (≈ 38.3 µM) in the series on MT4 [7].

On to `Cc1cn([C@H]2C=C[C@@H](CP(=O)(O)O)O2)c(=O)[nH]c1=O`, for which the results for the IC50 entry in the series with MT4 [9] and in the series on MT4 [6] were “Not Active” and 196 µg/mL (≈ 679 µM), respectively.

As to `Cc1cn([C@H]2C[C@H](C#N)[C@@H](CP(=O)(O)O)O2)c(=O)[nH]c1=O`, the concentration for half-maximal inhibition (IC50) result is “Not Active” in the series with MT4 [9] and 69.9 µg/mL (≈ 222 µM) in the series on MT4 [6].

On to `Cc1cn([C@H]2CC[C@@H](CP(=O)(O)O)O2)c(=O)[nH]c1=O`, for which the IC50 with MT4 [6] was 128 µg/mL (≈ 443 µM); with MT4 [7], 23.5 µg/mL (≈ 81 µM).

In the case of `Cc1cn([C@H]2C[C@H](N=[N+]=[N-])[C@@H](CP(=O)(O)O)O2)c(N)nc1=O`, the results for the IC50 result with MT4 [9] and in the series on MT4 [6] were “Not Active” and 58.6 µg/mL (≈ 178 µM), respectively.

`Nc1ncnc2c1ncn2COCCP(=O)(O)O.Nc1ncnc2c1ncn2[C@@H]1O[C@H](CO)[C@@H](O)[C@@H]1O`: the IC50 worked out at 1.25 µg/mL in the series with HeLa [1], 2.86 µg/mL in the series on HeLa [2], 168 µg/mL in the series with HeLa [3] (read-out: IC50) and 0.67 µg/mL with HeLa [4] (read-out: IC50).

Regarding `Nc1ncnc2c1ncn2COCCO`, the solubility in [5] was 1950 µg/mL (≈ 9320 µM). Also, the IC50 in the series on HeLa [1] was 8.26 µg/mL (≈ 39.5 µM); with HeLa [2], 6.5 µg/mL (≈ 31.1 µM); with HeLa [3] (read-out: IC50), 266 µg/mL (≈ 1270 µM); in the series with HeLa [4] (read-out: IC50) it was 4.43 µg/mL (≈ 21.2 µM).

Regarding `Nc1ncnc2c1ncn2COCCO.Nc1ncnc2c1ncn2COCCP(=O)(O)O`, the IC50 came to 0.38 µg/mL in the series with HeLa [1], 0.18 µg/mL in the series on HeLa [2], 235 µg/mL with HeLa [3] (read-out: IC50) and 0.15 µg/mL with HeLa [4] (read-out: IC50).

As for `Nc1nc2c(ncn2COCCO)c(=O)[nH]1` [ACYCLOVIR], the IC50 is 0.23 µg/mL (≈ 1.02 µM) in the series with HeLa [1], 250 µg/mL (≈ 1110 µM) with HeLa [3] (read-out: IC50) and 0.1 µg/mL (≈ 0.444 µM) with HeLa [4] (read-out: IC50).

Take `Nc1ncnc2c1ncn2[C@@H]1O[C@H](CO)[C@@H](O)[C@H]1O` [ADENOSINE]: the solubility in [5] came out at 400 µg/mL (≈ 1500 µM). The IC50 entry was “Not Active” with HeLa [10], “Not Active” in the series on HeLa [8], 98.8 µg/mL (≈ 370 µM) in the series on HeLa [3] and 10.8 µg/mL (≈ 40.4 µM) with HeLa [4].

For the compound `Cc1cn([C@H]2C[C@H](N=[N+]=[N-])[C@@H](CO)O2)c(=O)[nH]c1=O` [ZIDOVUDINE], the results for the IC50 in the series on MT4 [6] and in the series on MT4 [7] were 57.3 µg/mL (≈ 214 µM) and 0.02 µg/mL (≈ 0.0748 µM), respectively.
